Measured values gathered from unrelated publications.
Compare with care: the assays were run in different laboratories.
Cell line: MDA-MB-231
Effect on: cell growth or viability

Cc1cc2c(cc1N1C(=O)c3cccc4c(CCCO)ccc(c34)C1=O)n(C)c(=O)n2C (racemic) gave a GI50 of greater than 10000 nM (resazurin).
COc1cccc2c1C(=O)c1c(O)c3c(c(O)c1C2=O)C[C@@](O)(C(=O)CO)C[C@@H]3O[C@H]1C[C@H](N)[C@H](O)[C@H](C)O1 gave a GI50 of 53.3 nM (MTT; 72 h).
The GI50 of COc1cc2c(cc1O)CCN(Cc1cc(Br)c(OC)c(OC)c1)C2 is reported as 200 nM (WST-1; 96 h).
COc1ccc(OC)c(CN2CCc3cc(O)c(OC)cc3C2)c1 gave a GI50 of 37000 nM (WST-1; 96 h).
COc1cc2c(cc1O)CC[C@@H]1[C@@H]2CC[C@]2(C)[C@@H](O)CC[C@@H]12 has a GI50 of 1700 nM (48 h).
For CC(=O)c1c(C)c2cnc(Nc3ccc(N4CCNCC4)cn3)nc2n(C2CCCC2)c1=O, the GI50 was 250 nM (resazurin).
COc1cc2c(cc1OS(N)(=O)=O)CCN(Cc1ccc(OC)c(OC)c1OC)C2 gave a GI50 of 11900 nM (WST-1; 96 h).
The GI50 of COc1cc2c(cc1OS(N)(=O)=O)CCN(Cc1cc(Cl)c(OC)c(OC)c1)C2 is reported as 40 nM (WST-1; 96 h).
The GI50 of COc1ccc(OC)c(CN2CCc3cc(OS(N)(=O)=O)c(OC)cc3C2)c1 is reported as 1850 nM (WST-1; 96 h).
For CCOc1c(OC)cc(CN2CCc3cc(OS(N)(=O)=O)c(OC)cc3C2)cc1OC, the GI50 was 70 nM (WST-1; 96 h).
